In brackets after ≈: the same amount, converted by molar mass.
Columns and labels:
Type in all cases: functional
Aspergillus niger = test: Antifungal activity against Aspergillus niger ATCC 16404 after 48 hrs by MTT assay; details: ATCC 16404, 48 h
In short: (§1)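 MIC determined by serial dilution in RPMI-1640 medium in microtitration plates, compounds from 50 mg/mL DMSO stock. Fungal suspension about 10⁵ cfu/mL, incubated at 37 °C for 48 h. Visual MIC reading followed by addition of PBS with 2 mg MTT/mL; OD at 550 nm measured after 12 h at room temperature.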

Staphylococcus aureus = test: Antibacterial activity against Staphylococcus aureus ATCC 6538 after 24 hrs by MTT assay; details: ATCC 6538, 24 h
In short: (§2)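 Broth microdilution MIC in MH medium; compounds from 50 mg/mL DMSO stock serially diluted in medium in microtitration plates. Inoculum about 10⁵ cfu/mL; incubated at 37 °C for 24 h. MIC read visually, then PBS containing 2 mg MTT/mL added per well; after 12 h further incubation at room temperature, OD read at 550 nm.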

Candida albicans = test: Antifungal activity against Candida albicans ATCC 10231 after 48 hrs by MTT assay; details: ATCC 10231, 48 h; in short: as §1
Escherichia coli = test: Antibacterial activity against Escherichia coli ATCC 35218 after 24 hrs by MTT assay; details: ATCC 35218, 24 h; in short: as §2
Pseudomonas fluorescens = test: Antibacterial activity against Pseudomonas fluorescens ATCC 13525 after 24 hrs by MTT assay; details: ATCC 13525, 24 h; in short: as §2
Bacillus subtilis = test: Antibacterial activity against Bacillus subtilis ATCC 6633 after 24 hrs by MTT assay; details: ATCC 6633, 24 h; in short: as §2
Trichophyton rubrum = test: Antifungal activity against Trichophyton rubrum ATCC 10218 after 48 hrs by MTT assay; details: ATCC 10218, 48 h; in short: as §1

Row | SMILES | MIC (Aspergillus niger) [µg/mL] | MIC (Staphylococcus aureus) [µg/mL] | MIC (Candida albicans) [µg/mL] | MIC (Escherichia coli) [µg/mL] | MIC (Pseudomonas fluorescens) [µg/mL] | MIC (Bacillus subtilis) [µg/mL] | MIC (Trichophyton rubrum) [µg/mL]
1 | CCOC(=O)/C(=C\Nc1cc(Cl)cc(Cl)c1)c1ccc(Cl)cc1 | > 50 | > 50 | > 50 | > 50 | > 50 | > 50 | > 50
2 | CCOC(=O)/C(=C/Nc1cc(Cl)cc(Cl)c1)c1ccc(Cl)cc1 | > 50 | 1.1 (≈ 2.97 µM) | > 50 | > 50 | 25.7 (≈ 69.3 µM) | > 50 | > 50
3 | CCOC(=O)/C(=C\Nc1cc(F)cc(F)c1)c1ccc(Cl)cc1 | > 50 | > 50 | > 50 | > 50 | > 50 | > 50 | > 50
4 | CCOC(=O)/C(=C/Nc1cc(F)cc(F)c1)c1ccc(Cl)cc1 | > 50 | 1.9 (≈ 5.63 µM) | > 50 | 13.5 (≈ 40 µM) | 31.5 (≈ 93.3 µM) | 48.2 (≈ 143 µM) | > 50
5 | CCOC(=O)/C(=C/Nc1cc(OC)cc(OC)c1)c1ccc(Cl)cc1 | > 50 | 0.9 (≈ 2.49 µM) | > 50 | > 50 | 1.6 (≈ 4.42 µM) | > 50 | > 50
6 | CCOC(=O)/C(=C\Nc1cc(OC)cc(OC)c1)c1ccc(Cl)cc1 | > 50 | > 50 | > 50 | > 50 | 36.3 (≈ 100 µM) | > 50 | > 50
7 | CCOC(=O)/C(=C/Nc1ccc(Cl)cc1Cl)c1ccc(Cl)cc1 | > 50 | 12.3 (≈ 33.2 µM) | > 50 | > 50 | 7.1 (≈ 19.2 µM) | > 50 | > 50
8 | CCOC(=O)/C(=C\Nc1ccc(F)cc1)c1ccc(Cl)cc1 | > 50 | > 50 | > 50 | 43.4 (≈ 136 µM) | > 50 | 49.8 (≈ 156 µM) | > 50
9 | CCOC(=O)/C(=C\Nc1cc(Br)c(OC)c(Br)c1)c1ccc(Cl)cc1 | > 50 | 47.7 (≈ 97.4 µM) | > 50 | 48.6 (≈ 99.3 µM) | 48.1 (≈ 98.2 µM) | 43.3 (≈ 88.4 µM) | > 50
10 | CCOC(=O)/C(=C/Nc1ccc(F)cc1)c1ccc(Cl)cc1 | > 50 | 35.6 (≈ 111 µM) | > 50 | > 50 | > 50 | > 50 | > 50
11 | CCOC(=O)/C(=C/Nc1ccc(O)cc1)c1ccc(Cl)cc1 | > 50 | 0.5 (≈ 1.57 µM) | > 50 | > 50 | 1.5 (≈ 4.72 µM) | > 50 | > 50
12 | CCOC(=O)/C(=C/Nc1ccccc1F)c1ccc(Cl)cc1 | > 50 | 41.2 (≈ 129 µM) | > 50 | > 50 | > 50 | > 50 | > 50
13 | CCOC(=O)/C(=C\Nc1cc(Br)c(OCc2ccccc2)c(Br)c1)c1ccc(Cl)cc1 | > 50 | > 50 | > 50 | > 50 | > 50 | > 50 | > 50
14 | CCOC(=O)/C(=C/Nc1cc(Br)c(OCc2ccccc2)c(Br)c1)c1ccc(Cl)cc1 | > 50 | 3.4 (≈ 6.01 µM) | > 50 | > 50 | 8.5 (≈ 15 µM) | > 50 | > 50
15 | CCOC(=O)/C(=C\Nc1cc(Br)c(O)c(Br)c1)c1ccc(Cl)cc1 | > 50 | 33.5 (≈ 70.4 µM) | > 50 | > 50 | > 50 | > 50 | > 50
16 | CCOC(=O)/C(=C/Nc1cc(Br)c(O)c(Br)c1)c1ccc(Cl)cc1 | > 50 | 1 (≈ 2.1 µM) | > 50 | > 50 | 3.7 (≈ 7.78 µM) | > 50 | > 50
17 | CCOC(=O)/C(=C/Nc1ccc(Br)cc1Br)c1ccc(Cl)cc1 | > 50 | 8.2 (≈ 17.8 µM) | > 50 | > 50 | 4.5 (≈ 9.79 µM) | > 50 | > 50
18 | CCOC(=O)/C(=C/N1CCCc2ccccc21)c1ccc(Cl)cc1 | > 50 | > 50 | > 50 | > 50 | 38.5 (≈ 113 µM) | > 50 | > 50
19 | CCOC(=O)/C(=C/N1CCCc2ccccc21)c1ccc(OC)cc1 | > 50 | > 50 | > 50 | > 50 | 41.5 (≈ 123 µM) | > 50 | > 50
20 | CCOC(=O)/C(=C\Nc1ccc(F)cc1F)c1ccc(Cl)cc1 | > 50 | > 50 | > 50 | 47.3 (≈ 140 µM) | > 50 | > 50 | > 50
21 | CCOC(=O)/C(=C/Nc1ccc(F)cc1F)c1ccc(Cl)cc1 | > 50 | 40.9 (≈ 121 µM) | > 50 | 48 (≈ 142 µM) | > 50 | > 50 | > 50
22 | CCOC(=O)/C(=C\Nc1ccc(O)cc1)c1ccc(Cl)cc1 | > 50 | 44.9 (≈ 141 µM) | > 50 | 38.9 (≈ 122 µM) | 13.1 (≈ 41.2 µM) | > 50 | > 50
23 | CCOC(=O)/C(=C\Nc1ccc(Cl)cc1Cl)c1ccc(Cl)cc1 | > 50 | > 50 | > 50 | > 50 | > 50 | > 50 | > 50
24 | CCOC(=O)/C(=C\Nc1ccccc1F)c1ccc(Cl)cc1 | > 50 | > 50 | > 50 | > 50 | 46 (≈ 144 µM) | 46.6 (≈ 146 µM) | > 50
25 | CCOC(=O)/C(=C/Nc1cc(Br)c(OC)c(Br)c1)c1ccc(Cl)cc1 | > 50 | 2.2 (≈ 4.49 µM) | > 50 | > 50 | 6.1 (≈ 12.5 µM) | > 50 | > 50
26 | CCOC(=O)/C(=C\Nc1ccc(Br)cc1Br)c1ccc(Cl)cc1 | > 50 | 32.1 (≈ 69.8 µM) | > 50 | > 50 | 23.8 (≈ 51.8 µM) | > 50 | > 50
27 | NC[C@H]1O[C@H](O[C@H]2[C@H](O)[C@@H](O[C@H]3O[C@H](CO)[C@@H](O)[C@H](N)[C@H]3O)[C@H](N)C[C@@H]2N)[C@H](O)[C@@H](O)[C@@H]1O [KANAMYCIN] |  | 1 (≈ 2.06 µM) |  | 3.9 (≈ 8.05 µM) | 3.9 (≈ 8.05 µM) | 0.39 (≈ 0.805 µM) | 
28 | CC(=O)N1CCN(c2ccc(OCC3COC(Cn4ccnc4)(c4ccc(Cl)cc4Cl)O3)cc2)CC1 (stereo unspecified) [KETOCONAZOLE] | 7.8 (≈ 14.7 µM) |  | 3.9 (≈ 7.34 µM) |  |  |  | 3.9 (≈ 7.34 µM)
29 | CC1(C)S[C@@H]2[C@H](NC(=O)Cc3ccccc3)C(=O)N2[C@H]1C(=O)O [PENICILLIN G] |  | 2 (≈ 5.98 µM) |  |  |  | 0.78 (≈ 2.33 µM) | 

Source: ChEMBL document CHEMBL1156708, “Enamines as novel antibacterials and their structure-activity relationships” (2008)
